Data published in ChEMBL document CHEMBL2086314, “Synthesis and anticonvulsant activity of new N-Mannich bases derived from 3-(2-fluorophenyl)- and 3-(2-bromophenyl)-pyrrolidine-2,5-diones. Part II” (Bioorg Med Chem, 2012).

Tests used:
Rattus norvegicus [1] = assay: Anticonvulsant activity in Sprague-Dawley rat assessed as protection from maximum electric shock-induced seizures at 30 mg/kg, po measured after 4 hrs; format: functional
Summary of the method: (§1)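 Male Sprague–Dawley rats, four per group, given 30 mg/kg orally as a suspension in 0.5% methylcellulose/water. MES stimulus 150 mA, 60 Hz, 0.2 s via corneal electrodes. Tested at 0.25, 0.5, 1, 2 and 4 h; value is rats protected out of four.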

Mus musculus [2] = assay: Anticonvulsant activity in ip dosed CF-1 albino mouse assessed as protection from maximal electric shock-induced seizures measured after 0.5 hrs; format: functional; settings: read-out: MED
Summary of the method: (§2)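 Male CF-1 mice dosed ip at 30, 100 or 300 mg/kg, suspension in 0.5% methylcellulose/water. MES: corneal electrodes primed with electrolyte containing anaesthetic, 50 mA, 60 Hz, 0.2 s. Examined 0.5 and 4 h after dosing. Value is the minimum dose protecting half or more of the animals.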

Mus musculus [3] = assay: Neurotoxicity in CF-1 albino mouse assessed as loss of […] reflex at 300 mg/kg, ip measured after 0.5 hrs by rotarod test; format: toxicity, organism-based; parameters: dose 300 mg/kg, route intraperitoneal; settings: in vivo
Summary of the method: (§3)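 Rotarod neurotoxicity in male CF-1 mice given ip doses of 30, 100 or 300 mg/kg (0.5% methylcellulose suspension), examined 0.5 and 4 h after dosing. Impairment means failing to hold balance on the rod for 1 min. Value is the minimum dose causing toxicity in half or more of the animals; response comments are recorded.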

Mus musculus [4] = assay: Anticonvulsant activity in CF-1 albino mouse assessed as protection against 6 Hz psychomotor seizure at 100 mg/kg, ip measured after 0.5 hrs; format: functional; settings: route intraperitoneal
Summary of the method: (§4)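 6-Hz psychomotor seizure in male CF-1 mice, compound suspended in 0.5% methylcellulose/water, given ip (100 or 75 mg/kg). Corneal stimulation with 0.2 ms monopolar rectangular pulses at 6 Hz for 3 s, 32 mA, constant-current device. Protected if normal exploratory behaviour resumes within 10 s. Tested 0.25–4 h after dosing; value is mice protected out of four.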

Rattus norvegicus [5] = assay: Anticonvulsant activity in Sprague-Dawley rat assessed as protection from maximum electric shock-induced seizures at 30 mg/kg, po measured after 2 hrs; format: functional; summary of the method: as §1
[6] = Neurotoxicity in ip dosed CF-1 albino mouse assessed as motor impairment by rotarod test; format: toxicity, organism-based; settings: in vivo
Mus musculus [7] = assay: Anticonvulsant activity in CF-1 albino mouse assessed as protection against 6 Hz psychomotor seizure at 100 mg/kg, ip measured after 4 hrs; format: functional; settings: route intraperitoneal; summary of the method: as §4
Mus musculus [8] = species: Mus musculus; assay: Protective index, ratio of TD50 for CF-1 albino mouse to ED50 for CF-1 albino mouse assessed as protection from 6 Hz psychomotor seizure; format: functional
Summary of the method: (§5)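 6-Hz test (32 mA, 0.2 ms pulses at 6 Hz for 3 s, corneal) in male CF-1 mice dosed ip. Quantified at the time of peak effect in groups of eight across at least three doses giving 10–90% effect. ED50 and TD50 (minimal neurological toxicity) obtained by regression; PI = TD50/ED50.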

Rattus norvegicus [9] = assay: Anticonvulsant activity in Sprague-Dawley rat assessed as protection from maximum electric shock-induced seizures at 30 mg/kg, po measured after 0.5 hrs; format: functional; summary of the method: as §1
Mus musculus [10] = assay: Anticonvulsant activity in CF-1 albino mouse assessed as protection against 6 Hz psychomotor seizure at 100 mg/kg, ip measured after 1 hr; format: functional; settings: route intraperitoneal; summary of the method: as §4
Mus musculus [11] = assay: Anticonvulsant activity in CF-1 albino mouse assessed as protection against 6 Hz psychomotor seizure at 100 mg/kg, ip measured after 2 hrs; format: functional; settings: route intraperitoneal; summary of the method: as §4
Mus musculus [12] = assay: Anticonvulsant activity in ip dosed CF-1 albino mouse assessed as protection against 6 Hz psychomotor seizures; format: functional; summary of the method: as §5
Mus musculus [13] = assay: Neurotoxicity in CF-1 albino mouse assessed as motor impairment at 300 mg/kg, ip measured after 4 hrs by rotarod test; format: toxicity, organism-based; parameters: dose 300 mg/kg, route intraperitoneal; settings: in vivo; summary of the method: as §3
Rattus norvegicus [14] = assay: Neurotoxicity in Sprague-Dawley rat assessed as motor impairment at 30 mg/kg, po by rotarod test; format: toxicity, organism-based; parameters: dose 30 mg/kg, route oral; settings: in vivo
Summary of the method: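 Male Sprague–Dawley rats, four animals, oral 30 mg/kg in 0.5% methylcellulose/water. Motor impairment on the rotarod (failure to keep balance for 1 min) assessed alongside MES at five times from 0.25 to 4 h.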

Mus musculus [15] = assay: Anticonvulsant activity in ip dosed CF-1 albino mouse assessed as protection against subcutaneous pentylenetetrazol-induced seizures measured after 4 hrs; format: functional; settings: read-out: MED
Summary of the method: (§6)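 scPTZ test in male CF-1 mice. Compound suspended in 0.5% methylcellulose/water, ip at 30, 100 or 300 mg/kg. Pentylenetetrazole 85 mg/kg (CD97, clonic seizures lasting at least 5 s) given subcutaneously at the test time, read at 0.5 and 4 h. Value is the minimum dose protecting half or more of the animals.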

Mus musculus [16] = assay: Neurotoxicity in CF-1 albino mouse assessed as inability to grasp rotarod at 300 mg/kg, ip measured after 0.5 hrs by rotarod test; format: toxicity, organism-based; parameters: dose 300 mg/kg, route intraperitoneal; settings: in vivo; summary of the method: as §3
Mus musculus [17] = assay: Anticonvulsant activity in ip dosed CF-1 albino mouse assessed as protection from maximal electric shock-induced seizures measured after 4 hrs; format: functional; settings: read-out: MED; summary of the method: as §2
Mus musculus [18] = assay: Anticonvulsant activity in ip dosed 6 Hz psychomotor-induced seizure in CF-1 albino mouse assessed as time of peak effect; format: functional
Mus musculus [19] = assay: Neurotoxicity in ip dosed CF-1 albino mouse assessed as motor impairment measured after 0.5 hrs by rotarod test; format: toxicity, organism-based; settings: in vivo; summary of the method: as §3
Mus musculus [20] = assay: Anticonvulsant activity in CF-1 albino mouse assessed as protection against 6 Hz psychomotor seizure at 100 mg/kg, ip measured after 0.25 hrs; format: functional; settings: route intraperitoneal; summary of the method: as §4
Rattus norvegicus [21] = assay: Anticonvulsant activity in Sprague-Dawley rat assessed as protection from maximum electric shock-induced seizures at 30 mg/kg, po measured after 1 hr; format: functional; summary of the method: as §1
Rattus norvegicus [22] = assay: Anticonvulsant activity in Sprague-Dawley rat assessed as protection from maximum electric shock-induced seizures at 30 mg/kg, po measured after 0.25 hrs; format: functional; summary of the method: as §1
Mus musculus [23] = assay: Neurotoxicity in CF-1 albino mouse assessed as myoclonic jerks at 300 mg/kg, ip measured after 4 hrs by rotarod test; format: toxicity, organism-based; parameters: dose 300 mg/kg, route intraperitoneal; settings: in vivo
Mus musculus [24] = assay: Anticonvulsant activity in ip dosed CF-1 albino mouse assessed as protection against subcutaneous pentylenetetrazol-induced seizures measured after 0.5 hrs; format: functional; settings: read-out: MED; summary of the method: as §6

Compound: O=C1CC(c2ccccc2F)C(=O)N1CN1CCOCC1 (racemic)
- Activity (Rattus norvegicus [1]): 25%
- minimal effective dose (Mus musculus [2]): 100 mg/kg
- Activity (Mus musculus [3]): Toxic
- Activity (Mus musculus [4]): 100%
- Activity (Rattus norvegicus [5]): 50%
- TD50 [6]: 253 mg/kg
- Activity (Mus musculus [7]): 25%
- Ratio TD50/ED50 (Mus musculus [8]): 2.46
- Activity (Rattus norvegicus [9]): 25%
- Activity (Mus musculus [10]): 100%
- Activity (Mus musculus [11]): 75%
- ED50 (Mus musculus [12]): 103 mg/kg
- Activity (Mus musculus [13]): Non-toxic
- Activity (Rattus norvegicus [14]): Non-toxic
- minimal effective dose (Mus musculus [15]): 300 mg/kg
- Activity (Mus musculus [16]): Toxic
- minimal effective dose (Mus musculus [17]): 100 mg/kg
- Time (Mus musculus [18]): 4 h
- MTC (Mus musculus [19]): 300 mg/kg
- Activity (Mus musculus [20]): 100%
- Activity (Rattus norvegicus [21]): 50%
- Activity (Rattus norvegicus [22]): 25%
- Activity (Mus musculus [23]): Toxic
- minimal effective dose (Mus musculus [24]): 300 mg/kg
